# ChEMBL document CHEMBL1687776, “Origin and molecular evolution of the determinant of methicillin resistance in staphylococci” (2010)
# System: Staphylococcus vitulinus
# Assay: Antibacterial activity against mecA-negative Staphylococcus vitulinus SVMN03 by agar dilution method
# Type: functional
# Conditions: Mammaliicoccus vitulinus
# In short: (§1)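 MIC by agar dilution on Mueller-Hinton agar following CLSI guidelines. Resistance was assigned using CLSI breakpoints. Agents tested were oxacillin, ampicillin, ceftizoxime, ceftriaxone and cefoxitin. Strains were from animal or food sources and identified by hsp60 and/or sodA sequencing. mecA absence was assessed by PCR with degenerate primers for mecA and its homologues.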
row,SMILES,MIC
1,CO/N=C(\C(=O)N[C@@H]1C(=O)N2C(C(=O)O)=C(CSc3nc(=O)c(O)nn3C)CS[C@H]12)c1csc(N)n1 [CEFTRIAXONE],1 µg/mL

# System: Staphylococcus vitulinus
# Assay: Antibacterial activity against methicillin-resistant mecA-positive Staphylococcus vitulinus SVMP04 by agar dilution method
# Type: functional
# Conditions: Mammaliicoccus vitulinus
# In short: (§2)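 MIC by agar dilution on Mueller-Hinton agar per CLSI guidance; resistance judged against CLSI breakpoints. Strains were animal or food isolates (type strains for S. sciuri subspecies), typed by hsp60 and/or sodA sequencing; mecA homologue carriage checked by PCR with degenerate primers. Agents tested: oxacillin, ampicillin, ceftizoxime, ceftriaxone, cefoxitin.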
row,SMILES,MIC
1,CO/N=C(\C(=O)N[C@@H]1C(=O)N2C(C(=O)O)=C(CSc3nc(=O)c(O)nn3C)CS[C@H]12)c1csc(N)n1 [CEFTRIAXONE],2 µg/mL

# System: Staphylococcus vitulinus
# Assay: Antibacterial activity against mecA-negative Staphylococcus vitulinus SVMN01 (ATCC 51145T) by agar dilution method
# Type: functional
# Conditions: Mammaliicoccus vitulinus
# In short: as §1
row,SMILES,MIC
1,CO/N=C(\C(=O)N[C@@H]1C(=O)N2C(C(=O)O)=C(CSc3nc(=O)c(O)nn3C)CS[C@H]12)c1csc(N)n1 [CEFTRIAXONE],8 µg/mL

# System: Mammaliicoccus lentus
# Assay: Antibacterial activity against mecA-negative Staphylococcus lentus ATCC 29070T by agar dilution method
# Type: functional
# Conditions: not given
# In short: as §1
row,SMILES,MIC
1,CO/N=C(\C(=O)N[C@@H]1C(=O)N2C(C(=O)O)=C(CSc3nc(=O)c(O)nn3C)CS[C@H]12)c1csc(N)n1 [CEFTRIAXONE],2 µg/mL

# System: Staphylococcus vitulinus
# Assay: Antibacterial activity against mecA-negative Staphylococcus vitulinus SVMN10 by agar dilution method
# Type: functional
# Conditions: Mammaliicoccus vitulinus
# In short: as §1
row,SMILES,MIC
1,CO/N=C(\C(=O)N[C@@H]1C(=O)N2C(C(=O)O)=C(CSc3nc(=O)c(O)nn3C)CS[C@H]12)c1csc(N)n1 [CEFTRIAXONE],1 µg/mL

# System: Staphylococcus fleurettii
# Assay: Antibacterial activity against methicillin-resistant mecA-positive Staphylococcus fleurettii SFMP03 by agar dilution method
# Type: functional
# Conditions: Mammaliicoccus fleurettii
# In short: as §2
row,SMILES,MIC
1,CO/N=C(\C(=O)N[C@@H]1C(=O)N2C(C(=O)O)=C(CSc3nc(=O)c(O)nn3C)CS[C@H]12)c1csc(N)n1 [CEFTRIAXONE],64 µg/mL

# System: Staphylococcus fleurettii
# Assay: Antibacterial activity against mecA-negative Staphylococcus fleurettii SFMN02 by agar dilution method
# Type: functional
# Conditions: Mammaliicoccus fleurettii
# In short: as §1
row,SMILES,MIC
1,CO/N=C(\C(=O)N[C@@H]1C(=O)N2C(C(=O)O)=C(CSc3nc(=O)c(O)nn3C)CS[C@H]12)c1csc(N)n1 [CEFTRIAXONE],4 µg/mL

# System: Staphylococcus vitulinus
# Assay: Antibacterial activity against methicillin-resistant mecA-positive Staphylococcus vitulinus SVMP05 by agar dilution method
# Type: functional
# Conditions: Mammaliicoccus vitulinus
# In short: as §2
row,SMILES,MIC
1,CO/N=C(\C(=O)N[C@@H]1C(=O)N2C(C(=O)O)=C(CSc3nc(=O)c(O)nn3C)CS[C@H]12)c1csc(N)n1 [CEFTRIAXONE],4 µg/mL

# System: Staphylococcus vitulinus
# Assay: Antibacterial activity against mecA-negative Staphylococcus vitulinus SVMN02 by agar dilution method
# Type: functional
# Conditions: Mammaliicoccus vitulinus
# In short: as §2
row,SMILES,MIC
1,CO/N=C(\C(=O)N[C@@H]1C(=O)N2C(C(=O)O)=C(CSc3nc(=O)c(O)nn3C)CS[C@H]12)c1csc(N)n1 [CEFTRIAXONE],4 µg/mL

# System: Staphylococcus vitulinus
# Assay: Antibacterial activity against mecA-negative Staphylococcus vitulinus SVMN13 by agar dilution method
# Type: functional
# Conditions: Mammaliicoccus vitulinus
# In short: as §1
row,SMILES,MIC
1,CO/N=C(\C(=O)N[C@@H]1C(=O)N2C(C(=O)O)=C(CSc3nc(=O)c(O)nn3C)CS[C@H]12)c1csc(N)n1 [CEFTRIAXONE],1 µg/mL

# System: Staphylococcus vitulinus
# Assay: Antibacterial activity against methicillin-resistant mecA-positive Staphylococcus vitulinus SVMP03 by agar dilution method
# Type: functional
# Conditions: Mammaliicoccus vitulinus
# In short: as §2
row,SMILES,MIC
1,CO/N=C(\C(=O)N[C@@H]1C(=O)N2C(C(=O)O)=C(CSc3nc(=O)c(O)nn3C)CS[C@H]12)c1csc(N)n1 [CEFTRIAXONE],4 µg/mL

# System: Staphylococcus vitulinus
# Assay: Antibacterial activity against mecA-negative Staphylococcus vitulinus SVMN07 by agar dilution method
# Type: functional
# Conditions: Mammaliicoccus vitulinus
# In short: as §2
row,SMILES,MIC
1,CO/N=C(\C(=O)N[C@@H]1C(=O)N2C(C(=O)O)=C(CSc3nc(=O)c(O)nn3C)CS[C@H]12)c1csc(N)n1 [CEFTRIAXONE],2 µg/mL

# System: Staphylococcus vitulinus
# Assay: Antibacterial activity against mecA-negative Staphylococcus vitulinus SVMN05 by agar dilution method
# Type: functional
# Conditions: Mammaliicoccus vitulinus
# In short: as §2
row,SMILES,MIC
1,CO/N=C(\C(=O)N[C@@H]1C(=O)N2C(C(=O)O)=C(CSc3nc(=O)c(O)nn3C)CS[C@H]12)c1csc(N)n1 [CEFTRIAXONE],1 µg/mL

# System: Staphylococcus vitulinus
# Assay: Antibacterial activity against mecA-negative Staphylococcus vitulinus SVMN14 by agar dilution method
# Type: functional
# Conditions: Mammaliicoccus vitulinus
# In short: as §2
row,SMILES,MIC
1,CO/N=C(\C(=O)N[C@@H]1C(=O)N2C(C(=O)O)=C(CSc3nc(=O)c(O)nn3C)CS[C@H]12)c1csc(N)n1 [CEFTRIAXONE],2 µg/mL

# System: Staphylococcus fleurettii
# Assay: Antibacterial activity against methicillin-resistant mecA-positive Staphylococcus fleurettii SFMP04 by agar dilution method
# Type: functional
# Conditions: Mammaliicoccus fleurettii
# In short: as §2
row,SMILES,MIC
1,CO/N=C(\C(=O)N[C@@H]1C(=O)N2C(C(=O)O)=C(CSc3nc(=O)c(O)nn3C)CS[C@H]12)c1csc(N)n1 [CEFTRIAXONE],64 µg/mL

# System: Staphylococcus vitulinus
# Assay: Antibacterial activity against methicillin-resistant mecA-positive Staphylococcus vitulinus SVMP01 by agar dilution method
# Type: functional
# Conditions: Mammaliicoccus vitulinus
# In short: as §2
row,SMILES,MIC
1,CO/N=C(\C(=O)N[C@@H]1C(=O)N2C(C(=O)O)=C(CSc3nc(=O)c(O)nn3C)CS[C@H]12)c1csc(N)n1 [CEFTRIAXONE],4 µg/mL

# System: not listed separately
# Assay: Antibacterial activity against mecA-positive Staphylococcus sciuri subsp. carnaticus ATCC 700058T by agar dilution method
# Conditions: Mammaliicoccus sciuri
row,SMILES,MIC
1,CO/N=C(\C(=O)N[C@@H]1C(=O)N2C(C(=O)O)=C(CSc3nc(=O)c(O)nn3C)CS[C@H]12)c1csc(N)n1 [CEFTRIAXONE],8 µg/mL
